Assay [1] deals with MT4. Kind of assay: Effective concentration to achieve 50% protection of MT-4 cells against the cytopathic effect of HIV-2. Format: functional, cell-based. Conditions: mt4. (In general: Protection from cytopathic effect is a common read-out in antiviral testing.)
Assay [2] relates to MT4. The assay is described as follows: Selectivity index for CC50 (cytotoxic concentration based on reduction of viability of mock-infected MT-4 cells) to that of EC50 against HIV-2. Type of assay: functional. In outline: (§1)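 MT-4 cells at 3 × 10^5 cells/mL were infected with HIV-1 IIIB or HIV-2 ROD at 100 CCID50/mL, or mock-infected, alongside serial compound dilutions. Viability was read by MTT after 5 days at 37 °C. CC50 comes from mock-infected cells and EC50 from protection against cytopathicity. Index = CC50/EC50.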

For assay [3], the system named is HuT78. Kind of assay: Giant-cell formation between persistently HIV-1 infected HUT-78 cells and uninfected MOLT-4 cells. Type of assay: functional, cell-based. The conditions noted are these: hut78. In outline: (§2)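 MOLT-4 cells were co-cultured with an equal number of HUT-78 cells persistently infected with HIV-1 IIIB or HIV-2 ROD, with varying compound concentrations. Syncytia were counted by flow cytofluorography after 24 h. EC50 is the concentration giving 50% protection against giant-cell formation.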

Assay [4] deals with HuT78. Kind of assay: Giant-cell formation between persistently HIV-2 infected HUT-78 cells and uninfected MOLT-4 cells. Conditions: hut78. Type of assay: functional, cell-based. The method, boiled down:
as §2

For assay [5], the system named is MT4. The assay is described as follows: Selectivity index for CC50 (cytotoxic concentration based on the reduction of the viability of mock-infected MT-4 cells) to that of EC50 against HIV-1. Type of assay: functional. The method, boiled down:
as §1

The subject of assay [6] is MT4. Kind of assay: Effective concentration to achieve 50% protection of MT-4 cells against the cytopathic effect of HIV-1. Format: functional, cell-based. The conditions noted are these: mt4.
Assay [7] can be described thus: In vitro anticoagulant activity determined by clotting test of activated partial thromboplastin time (APTT) on a pool of human plasma. Type of assay: functional. In outline: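 Activated partial thromboplastin time clotting test on pooled human plasma, run on an automatic coagulometer. Activities were calculated according to the European Pharmacopoeia.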

The term EC50 denotes the midpoint of the concentration-response curve. Read a high EC50 as weaker potency. For the compound `CCCCCC(=O)OC/C(=C\C(=O)[O-])OC1OC(COS(=O)(=O)[O-])C(OC2OC(C(=O)[O-])C(OC3OC(COS(=O)(=O)[O-])C(OC4OC(C(=O)[O-])C(OC5OC(CS(=O)(=O)[O-])C(O)C(OC(=O)CCCCC)C5NS(=O)(=O)[O-])C(OC(=O)CCCCC)C4OS(=O)(=O)[O-])C(OC(=O)CCCCC)C3NS(=O)(=O)[O-])C(OC(=O)CCCCC)C2OS(=O)(=O)[O-])C(OC(=O)CCCCC)C1NS(=O)(=O)[O-].[Na+].[Na+].[Na+].[Na+].[Na+].[Na+].[Na+].[Na+].[Na+].[Na+].[Na+]` (stereo in doubt; 3g), the values for the EC50 in the assay with MT4 [1], in the assay with HuT78 [3] and in the assay on HuT78 [4] were 0.8 µg/mL, 6 µg/mL and 75 µg/mL, respectively. This compound also showed a Selectivity index in the assay on MT4 [2] of more than 650.
As to `CCCCCC(=O)OC/C(=C\C(=O)[O-])OC1OC(COS(=O)(=O)[O-])C(OC2OC(C(=O)[O-])C(OC3OC(COS(=O)(=O)[O-])C(OC4OC(C(=O)[O-])C(OC5OC(CS(=O)(=O)[O-])C(O)C(OC(=O)CCCCC)C5NS(=O)(=O)[O-])C(OC(=O)CCCCC)C4OS(=O)(=O)[O-])C(OC(=O)CCCCC)C3NS(=O)(=O)[O-])C(OC(=O)CCCCC)C2OS(=O)(=O)[O-])C(OC(=O)CCCCC)C1NS(=O)(=O)[O-].[Na+].[Na+].[Na+].[Na+].[Na+].[Na+].[Na+].[Na+].[Na+].[Na+].[Na+]` (stereo in doubt; 3i), the Selectivity index in the assay with MT4 [5] is on record as more than 2600; in the assay with MT4 [2], more than 1666. In addition, the EC50 with MT4 [1] was found to be 0.3 µg/mL; in the assay with HuT78 [4], 13 µg/mL.
`CCCCCC(=O)OC/C(=C\C(=O)[O-])OC1OC(COS(=O)(=O)[O-])C(OC2OC(C(=O)[O-])C(OC3OC(COS(=O)(=O)[O-])C(OC4OC(C(=O)[O-])C(OC5OC(CS(=O)(=O)[O-])C(O)C(OC(=O)CCCCC)C5NS(=O)(=O)[O-])C(OC(=O)CCCCC)C4OS(=O)(=O)[O-])C(OC(=O)CCCCC)C3NS(=O)(=O)[O-])C(OC(=O)CCCCC)C2OS(=O)(=O)[O-])C(OC(=O)CCCCC)C1NS(=O)(=O)[O-].[Na+].[Na+].[Na+].[Na+].[Na+].[Na+].[Na+].[Na+].[Na+].[Na+].[Na+]` (stereo in doubt; 3j): the Selectivity index with MT4 [5] was more than 1250. Also, the EC50 in the assay with HuT78 [3] was 2 µg/mL; with HuT78 [4], 10 µg/mL; with MT4 [6], 0.4 µg/mL.
Take `CCCC(=O)OC/C(=C\C(=O)[O-])O[C@H]1O[C@H](COS(=O)(=O)[O-])[C@@H](O[C@@H]2O[C@@H](C(=O)[O-])[C@@H](O[C@H]3O[C@H](COS(=O)(=O)[O-])[C@@H](O[C@@H]4O[C@@H](C(=O)[O-])[C@@H](O[C@H]5O[C@H](CS(=O)(=O)[O-])[C@@H](O)[C@H](OC(=O)CCC)[C@H]5NS(=O)(=O)[O-])[C@H](OC(=O)CCC)[C@H]4OS(=O)(=O)[O-])[C@H](OC(=O)CCC)[C@H]3NS(=O)(=O)[O-])[C@H](OC(=O)CCC)[C@H]2OS(=O)(=O)[O-])[C@H](OC(=O)CCC)[C@H]1NS(=O)(=O)[O-].[Na+].[Na+].[Na+].[Na+].[Na+].[Na+].[Na+].[Na+].[Na+].[Na+].[Na+]` (stereo in doubt; 4c): the Selectivity index in the assay on MT4 [5] is listed as 80; in the assay with MT4 [2], 40000. The APTT in assay [7] is 2.7 IU mg-1. Also, the concentration giving a half-maximal response (EC50) in the assay on MT4 [1] was found to be 0.01 µg/mL; in the assay on HuT78 [3] it was 57.5 µg/mL; with MT4 [6] it was 5 µg/mL.
Turning to `CCCC(=O)OC/C(=C\C(=O)[O-])O[C@H]1O[C@H](COS(=O)(=O)[O-])[C@@H](O[C@@H]2O[C@@H](C(=O)[O-])[C@@H](O[C@H]3O[C@H](COS(=O)(=O)[O-])[C@@H](O[C@@H]4O[C@@H](C(=O)[O-])[C@@H](O[C@H]5O[C@H](CS(=O)(=O)[O-])[C@@H](O)[C@H](OC(=O)CCC)[C@H]5NS(=O)(=O)[O-])[C@H](OC(=O)CCC)[C@H]4OS(=O)(=O)[O-])[C@H](OC(=O)CCC)[C@H]3NS(=O)(=O)[O-])[C@H](OC(=O)CCC)[C@H]2OS(=O)(=O)[O-])[C@H](OC(=O)CCC)[C@H]1NS(=O)(=O)[O-].[Na+].[Na+].[Na+].[Na+].[Na+].[Na+].[Na+].[Na+].[Na+].[Na+].[Na+]` (stereo in doubt; 4d), the Selectivity index is more than 382 in the assay on MT4 [5] and more than 12500 in the assay on MT4 [2]. Further, the APTT in assay [7] stood at 2.9 IU mg-1. For the same compound, the EC50 in the assay on MT4 [1] came out at 0.04 µg/mL; with HuT78 [3] it was 37.3 µg/mL; in the assay on MT4 [6], 1.31 µg/mL.
In the case of `CCCC(=O)OC/C(=C\C(=O)[O-])O[C@H]1O[C@H](COS(=O)(=O)[O-])[C@@H](O[C@@H]2O[C@@H](C(=O)[O-])[C@@H](O[C@H]3O[C@H](COS(=O)(=O)[O-])[C@@H](O[C@@H]4O[C@@H](C(=O)[O-])[C@@H](O[C@H]5O[C@H](CS(=O)(=O)[O-])[C@@H](O)[C@H](OC(=O)CCC)[C@H]5NS(=O)(=O)[O-])[C@H](OC(=O)CCC)[C@H]4OS(=O)(=O)[O-])[C@H](OC(=O)CCC)[C@H]3NS(=O)(=O)[O-])[C@H](OC(=O)CCC)[C@H]2OS(=O)(=O)[O-])[C@H](OC(=O)CCC)[C@H]1NS(=O)(=O)[O-].[Na+].[Na+].[Na+].[Na+].[Na+].[Na+].[Na+].[Na+].[Na+].[Na+].[Na+]` (stereo in doubt; 4e), the Selectivity index is listed as more than 526 with MT4 [5] and more than 7142 with MT4 [2]. Besides, the APTT in assay [7] was 4.5 IU mg-1. Also, the EC50 came to 0.07 µg/mL in the assay with MT4 [1], 43.7 µg/mL in the assay with HuT78 [3] and 0.95 µg/mL with MT4 [6].
Consider `CCCC(=O)OC/C(=C\C(=O)[O-])O[C@H]1O[C@H](COS(=O)(=O)[O-])[C@@H](O[C@@H]2O[C@@H](C(=O)[O-])[C@@H](O[C@H]3O[C@H](COS(=O)(=O)[O-])[C@@H](O[C@@H]4O[C@@H](C(=O)[O-])[C@@H](O[C@H]5O[C@H](CS(=O)(=O)[O-])[C@@H](O)[C@H](OC(=O)CCC)[C@H]5NS(=O)(=O)[O-])[C@H](OC(=O)CCC)[C@H]4OS(=O)(=O)[O-])[C@H](OC(=O)CCC)[C@H]3NS(=O)(=O)[O-])[C@H](OC(=O)CCC)[C@H]2OS(=O)(=O)[O-])[C@H](OC(=O)CCC)[C@H]1NS(=O)(=O)[O-].[Na+].[Na+].[Na+].[Na+].[Na+].[Na+].[Na+].[Na+].[Na+].[Na+].[Na+]` (stereo in doubt; 4f), for which the results for the Selectivity index with MT4 [5] and with MT4 [2] were more than 1136 and more than 1667, respectively. In assay [7], this compound returned an APTT of 6.1 IU mg-1. Moreover, the EC50 in the assay with MT4 [1] was 0.3 µg/mL; with HuT78 [3] it was 1.3 µg/mL; in the assay on MT4 [6], 0.44 µg/mL.
As to `CCCC(=O)OC/C(=C\C(=O)[O-])O[C@H]1O[C@H](COS(=O)(=O)[O-])[C@@H](O[C@@H]2O[C@@H](C(=O)[O-])[C@@H](O[C@H]3O[C@H](COS(=O)(=O)[O-])[C@@H](O[C@@H]4O[C@@H](C(=O)[O-])[C@@H](O[C@H]5O[C@H](CS(=O)(=O)[O-])[C@@H](O)[C@H](OC(=O)CCC)[C@H]5NS(=O)(=O)[O-])[C@H](OC(=O)CCC)[C@H]4OS(=O)(=O)[O-])[C@H](OC(=O)CCC)[C@H]3NS(=O)(=O)[O-])[C@H](OC(=O)CCC)[C@H]2OS(=O)(=O)[O-])[C@H](OC(=O)CCC)[C@H]1NS(=O)(=O)[O-].[Na+].[Na+].[Na+].[Na+].[Na+].[Na+].[Na+].[Na+].[Na+].[Na+].[Na+]` (stereo in doubt; 4h), the figures for the Selectivity index in the assay with MT4 [5] and with MT4 [2] were more than 1786 and more than 2174, respectively. The APTT in assay [7] is listed as 9.7 IU mg-1. Moreover, the EC50 in the assay on MT4 [1] was 0.23 µg/mL; in the assay with HuT78 [3], 7.5 µg/mL; in the assay with MT4 [6] it was 0.28 µg/mL.
With `CCCC(=O)OC/C(=C\C(=O)[O-])O[C@H]1O[C@H](COS(=O)(=O)[O-])[C@@H](O[C@@H]2O[C@@H](C(=O)[O-])[C@@H](O[C@H]3O[C@H](COS(=O)(=O)[O-])[C@@H](O[C@@H]4O[C@@H](C(=O)[O-])[C@@H](O[C@H]5O[C@H](CS(=O)(=O)[O-])[C@@H](O)[C@H](OC(=O)CCC)[C@H]5NS(=O)(=O)[O-])[C@H](OC(=O)CCC)[C@H]4OS(=O)(=O)[O-])[C@H](OC(=O)CCC)[C@H]3NS(=O)(=O)[O-])[C@H](OC(=O)CCC)[C@H]2OS(=O)(=O)[O-])[C@H](OC(=O)CCC)[C@H]1NS(=O)(=O)[O-].[Na+].[Na+].[Na+].[Na+].[Na+].[Na+].[Na+].[Na+].[Na+].[Na+].[Na+]` (stereo in doubt; 4i), the Selectivity index with MT4 [5] is more than 1852; with MT4 [2], more than 2941. Moreover, in assay [7], the APTT was determined as 16.8 IU mg-1. In addition, the EC50 is 0.16 µg/mL in the assay on MT4 [1], 2.1 µg/mL in the assay on HuT78 [3] and 0.27 µg/mL in the assay on MT4 [6].
`CCCC(=O)OC/C(=C\C(=O)[O-])O[C@H]1O[C@H](COS(=O)(=O)[O-])[C@@H](O[C@@H]2O[C@@H](C(=O)[O-])[C@@H](O[C@H]3O[C@H](COS(=O)(=O)[O-])[C@@H](O[C@@H]4O[C@@H](C(=O)[O-])[C@@H](O[C@H]5O[C@H](CS(=O)(=O)[O-])[C@@H](O)[C@H](OC(=O)CCC)[C@H]5NS(=O)(=O)[O-])[C@H](OC(=O)CCC)[C@H]4OS(=O)(=O)[O-])[C@H](OC(=O)CCC)[C@H]3NS(=O)(=O)[O-])[C@H](OC(=O)CCC)[C@H]2OS(=O)(=O)[O-])[C@H](OC(=O)CCC)[C@H]1NS(=O)(=O)[O-].[Na+].[Na+].[Na+].[Na+].[Na+].[Na+].[Na+].[Na+].[Na+].[Na+].[Na+]` (stereo in doubt; 4k): the Selectivity index in the assay on MT4 [5] is more than 980; with MT4 [2] it was more than 1923. Also, the APTT in assay [7] was 29.3 IU mg-1. Further, the EC50 in the assay with MT4 [1] was 0.26 µg/mL; with HuT78 [3], 2 µg/mL; in the assay with MT4 [6], 0.51 µg/mL.

The values are drawn from ChEMBL document CHEMBL1126896, “Preparation and anti-HIV activity of O-acylated heparin and dermatan sulfate derivatives with low anticoagulant effect” (J Med Chem, 1993).
